Experimental data taken from ChEMBL document CHEMBL4431307, “Dehydroleucodine, a Sesquiterpene Lactone from Gynoxys verrucosa, Demonstrates Cytotoxic Activity against Human Leukemia Cells” (J Nat Prod, 2016).
Calls of active or inactive are those of the source. No cut-off for these calls is given here.

Legend:
[1] = system: THP-1; test: Cytotoxicity against human THP1 cells assessed as decrease in cell viability after 48 hrs […]; assay type: functional; settings: THP-1, 48 h, read-out: LD50 (the source's name)
Method in brief: (§1)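 AML cell lines seeded at 0.5 million cells/mL (counted by Trypan Blue exclusion) and exposed to varying concentrations in triplicate for 48 h. Read-out by flow cytometry after annexin V (FITC or PE) and 7-AAD staining, at least 50 000 events per condition; annexin V/7AAD double-negative cells scored viable. Value reported as LD50.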

[2] = species on record: Homo sapiens; test: Inhibition of NF-kappaB p65 phosphorylation in human MOLM13 cells at 5 to 20 uM after 6 hrs by Western blot analysis; assay type: cell-based
Method in brief: (§2)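 MOLM-13 cells at 0.5 million/mL were treated 6 h and lysed on ice for 30 min in Tris pH 7.5/NaCl/Triton/SDS buffer with phosphatase and protease inhibitors. Lysates were run on 10% SDS-PAGE and blotted to PVDF. Membranes were probed separately for phospho-p65 and total p65 at 4 °C overnight, detected with IRDye secondaries by infrared imaging, with total p65 as loading control.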

[3] = system: MV4-11; test: Cytotoxicity against human MV4-11 cells assessed as decrease in cell viability after 48 hrs […]; assay type: functional; settings: MV4-11, 48 h, read-out: LD50 (the source's name); method in brief: as §1
[4] = species on record: Homo sapiens; test: Inhibition of NF-kappaB in human MOLM13 cells assessed as MYB gene expression at 10 to 20 uM after 6 hrs by Western blot analysis; assay type: cell-based
[5] = species on record: Homo sapiens; test: Inhibition of NF-kappaB DNA binding activity in human MOLM13 cells by ELISA; assay type: cell-based
Method in brief: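 p65 DNA-binding ELISA in MOLM-13 cells, with TNFα as positive control, run in triplicate.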

[6] = system: MOLM-13; test: Effect on total NF-kappaB p65 level in human MOLM13 cells at 5 to 20 uM after 6 hrs by Western blot analysis; assay type: cell-based; settings: molm-13, 6 h; method in brief: as §2
[7] = system: MOLM-13; test: Upregulation of HSPA1A in human MOLM13 cells at 20 uM after 6 hrs by qRT-PCR analysis; assay type: functional, cell-based
Method in brief: (§3)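 MOLM-13 cells at 0.5 million/mL were treated 6 h with 20 μM compound, then total RNA was extracted. One-step TaqMan RT-qPCR was run: RT 48 °C 15 min, then 95 °C 10 min, then 40 cycles of 95 °C 15 s and 60 °C 1 min. Singleplex reactions were in triplicate, with fold change by the 2^-ΔΔCt method.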

[8] = system: MOLM-13; test: Downregulation of NF-kappaB1A transcription in human MOLM13 cells at 20 uM after 6 hrs by qRT-PCR analysis; assay type: functional, cell-based; method in brief: as §3
[9] = system: U-937; test: Cytotoxicity against human U937 cells assessed as decrease in cell viability after 48 hrs […]; assay type: functional; settings: U-937, 48 h, read-out: LD50 (the source's name); method in brief: as §1
[10] = system: TUR; test: Cytotoxicity against human TUR cells assessed as decrease in cell viability after 48 hrs […]; assay type: functional; settings: read-out: LD50 (the source's name); method in brief: as §1
[11] = system: KG-1; test: Cytotoxicity against human KG1 cells assessed as decrease in cell viability after 48 hrs […]; assay type: functional; settings: KG-1, 48 h, read-out: LD50 (the source's name); method in brief: as §1
[12] = species on record: Homo sapiens; test: Inhibition of NF-kappaB in human MOLM13 cells assessed as CDK6 gene expression at 10 to 20 uM after 6 hrs by Western blot analysis; assay type: cell-based
[13] = system: HL-60; test: Cytotoxicity against human HL60 cells assessed as decrease in cell viability after 48 hrs […]; assay type: functional; settings: HL-60, 48 h, read-out: LD50 (the source's name); method in brief: as §1
[14] = system: Kasumi 1; test: Cytotoxicity against human Kasumi-1 cells assessed as decrease in cell viability after 48 hrs by […]; assay type: functional; settings: Kasumi 1, 48 h, read-out: LD50 (the source's name); method in brief: as §1
[15] = system: MOLM-13; test: Cytotoxicity against human MOLM13 cells assessed as decrease in cell viability after 48 hrs […]; assay type: functional; settings: MOLM-13, 48 h, read-out: LD50 (the source's name); method in brief: as §1
[16] = system: MOLM-13; test: Upregulation of heme oxygenase 1 in human MOLM13 cells at 20 uM after 6 hrs by qRT-PCR analysis; assay type: functional, cell-based; method in brief: as §3
[17] = system: MCF7; test: Cytotoxicity against human MCF7 cells assessed as decrease in cell viability after 72 to 96 hrs by MTT assay; assay type: functional, cell-based
[18] = system: U-937; test: Cytotoxicity against human U937 cells assessed as decrease in cell viability at 20 uM after 48 hrs by annexin V-FITC/7-AAD staining based flow cytometry relative to control; assay type: functional
Method in brief: (§4)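 AML cell lines kept at 0.5 million cells/mL and treated in triplicate for 48 h. Cells were stained with annexin V (FITC or PE) plus 7-AAD, and at least 50 000 events were recorded per condition by flow cytometry. Annexin V-/7-AAD- cells were scored viable, with viability taken relative to untreated control.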

[19] = system: THP-1; test: Cytotoxicity against human THP1 cells assessed as decrease in cell viability at 20 uM after 48 hrs by annexin V-FITC/7-AAD staining based flow cytometry relative to control; assay type: functional; method in brief: as §4
[20] = system: KB; test: Cytotoxicity against human KB cells assessed as decrease in cell viability after 72 hrs by MTT assay; assay type: functional, cell-based
[21] = system: HeLa S3; test: Cytotoxicity against human HeLaS3 cells assessed as decrease in cell viability after 72 to 96 hrs by MTT assay; assay type: functional, cell-based
[22] = system: TUR; test: Cytotoxicity against human TUR cells assessed as decrease in cell viability at 20 uM after 48 hrs by annexin V-FITC/7-AAD staining based flow cytometry relative to control; assay type: functional; method in brief: as §4
[23] = system: Kasumi 1; test: Cytotoxicity against human Kasumi-1 cells assessed as decrease in cell viability at 20 uM after 48 hrs by annexin V-FITC/7-AAD staining based flow cytometry relative to control; assay type: functional; method in brief: as §4
[24] = system: Leukemia cell; test: Cytotoxicity against primary leukemia cells isolated from human AML patient assessed as cell death after 48 hrs by […]; assay type: functional; settings: read-out: LD50 (the source's name)
[25] = system: Bone marrow cell; test: Cytotoxicity against human bone marrow cells assessed as decrease in cell viability at 20 uM after 48 hrs by annexin V-FITC/7-AAD staining based flow cytometry relative to control
Method in brief: (§5)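 Bone marrow and peripheral blood mononuclear cells from healthy donors were isolated by Ficoll density gradient. They were held 1 h in serum-free medium with rhFLT-3 ligand 50 ng/mL, rhSCF 50 ng/mL, rhIL-3 20 ng/mL and rhIL-6 20 ng/mL before drug. Treatment ran 48 h, and viability was read by annexin V/7-AAD flow cytometry relative to untreated control.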

[26] = system: MV4-11; test: Cytotoxicity against human MV4-11 cells assessed as decrease in cell viability at 20 uM after 48 hrs by annexin V-FITC/7-AAD staining based flow cytometry relative to control; assay type: functional; method in brief: as §4
[27] = system: KG-1; test: Cytotoxicity against human KG1 cells assessed as decrease in cell viability at 20 uM after 48 hrs by annexin V-FITC/7-AAD staining based flow cytometry relative to control; assay type: functional; method in brief: as §4
[28] = system: HL-60; test: Cytotoxicity against human HL60 cells assessed as decrease in cell viability at 20 uM after 48 hrs by annexin V-FITC/7-AAD staining based flow cytometry relative to control; assay type: functional; method in brief: as §4
[29] = system: MOLM-13; test: Cytotoxicity against human MOLM13 cells assessed as decrease in cell viability at 20 uM after 48 hrs by annexin V-FITC/7-AAD staining based flow cytometry relative to control; assay type: functional; method in brief: as §4
[30] = system: PBMC; test: Cytotoxicity against human peripheral blood mononuclear cells assessed as decrease in cell viability at 20 uM after 48 hrs by annexin V-FITC/7-AAD staining based flow cytometry relative to control; method in brief: as §5
[31] = system: Bone marrow cell; test: Cytotoxicity against human bone marrow cells assessed as decrease in cell viability at 50 uM after 48 hrs by annexin V-FITC/7-AAD staining based flow cytometry relative to control; method in brief: as §5
[32] = system: PBMC; test: Cytotoxicity against human peripheral blood mononuclear cells assessed as decrease in cell viability at 50 uM after 48 hrs by annexin V-FITC/7-AAD staining based flow cytometry relative to control; method in brief: as §5

Row | Compound | CC50 [1] | inhibition [2] | CC50 [3] | inhibition [4] | inhibition [5] | Activity [6] | Activity [7] | Activity [8] | CC50 [9] | CC50 [10] | CC50 [11] | inhibition [12] | CC50 [13] | CC50 [14] | CC50 [15] | Activity [16] | also measured
1 | C=C1C(=O)O[C@@H]2[C@@H]1CC/C(C)=C/CC[C@]1(C)O[C@H]21 | > 20 µM | Active | 8.6 µM | Active | Active | Non-Toxic | Active | Active | 8.4 µM | 7.4 µM | > 20 µM | Active | 13.9 µM | 3.6 µM | 3.4 µM | Active | –
2 | C=C1C(=O)O[C@@H]2[C@H]3C(C)=CC(=O)C3=C(C)CC[C@@H]12 [DEHYDROLEUCODIN] | 16.8 µM | Active | 5 µM | Active | Active | Non-Toxic | Active | Active | 18.9 µM | 12.2 µM | 18.7 µM | Active | 14.1 µM | 12.9 µM | 12.6 µM | Active | IC50 [17]: 5 µM; Activity [18]: Active; Activity [19]: Active; IC50 [20]: 5.3 µM; IC50 [21]: 10 µM; Activity [22]: Active; Activity [23]: Active; CC50 [24]: 9.4 µM; Activity [25]: Non-Toxic; Activity [26]: Active; Activity [27]: Active; Activity [28]: Active; Activity [29]: Active; Activity [30]: Non-Toxic
3 | CC1=CC(=O)C2=C(C)CC[C@@H]3[C@H](OC(=O)[C@H]3C)[C@@H]12 [DESACETOXYMATRICARIN] | > 20 µM | – | > 20 µM | – | inactive | – | Active | Active | > 20 µM | > 20 µM | > 20 µM | – | > 20 µM | > 20 µM | > 20 µM | Active | Activity [31]: Non-Toxic; Activity [32]: Non-Toxic
